# Measurements reported in ChEMBL document CHEMBL1125866, “Aldophosphamide acetal diacetate and structural analogues: synthesis and cytotoxicity studies” (J Med Chem, 1991).
# How the values were obtained:
# L1210 = assay: Concentration required to reduce the viability of L1210 cells by 50% after 1-h incubation at 37 degrees C; type: functional, cell-based; details: Mus musculus, L1210, 1 h
# Procedure, shortened: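 Exposed to at least seven drug concentrations (0.1–300 μM) for 1 h at 37 °C, washed, regrown drug-free 72 h. MTT reduction read at 570 nm. IC50 from concentration–viability plot, average of duplicates.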
# [1] = Half-life in […] Phosphate buffer at pH 7.4(37 degrees C); type: ADME
# Procedure, shortened: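 Acetal at 100 μM in 0.05 M phosphate buffer, pH 7.4, shaken at 37 °C without enzyme. Aliquots taken at intervals (typically 2–50 h) and parent drug measured by reverse-phase C-18 HPLC with UV detection at 220 nm. Half-life from linear least-squares regression of pseudo-first-order decay.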
# carboxylate esterase = assay: Half-life in […] at pH 7.4(37 degrees C) in the presence of pig Liver Carboxylate Esterase; type: ADME, Sus scrofa; details: pig liver carboxylate esterase in phosphate buffer
# Procedure, shortened: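 Acetal at 100 μM in 0.05 M phosphate buffer, pH 7.4, at 37 °C with pig liver carboxylate esterase, 2 units per μmol substrate (1 unit hydrolyses 1.0 μmol ethyl butyrate/min at pH 8.0, 25 °C). Samples vortexed, centrifuged, supernatant analysed by C-18 HPLC, UV 220 nm. Half-life by least-squares regression, pseudo-first-order.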
Compound,IC50 (L1210),half-life [1],half-life (carboxylate esterase)
O=S(=O)(O)CCS [MESNA],> 200 µM,–,–
CCN(CC)P(=O)(OCCC(OC(C)=O)OC(C)=O)N(CCCl)CCCl (configuration not stated),78 µM,37 h,40 s
C=CC=O.O=S(=O)(O)CCS,168 µM,–,–
CNP(=O)(OCCC(OC(C)=O)OC(C)=O)N(CCCl)CCCl (configuration not stated),38 µM,42 h,42 s
CC(=O)OC(CCOP(=O)(N(C)C)N(CCCl)CCCl)OC(C)=O (configuration not stated),> 245 µM,36 h,36 s
O=P1(N(CCCl)CCCl)NC(OO)CCO1 (configuration not stated) [PERFOSFAMIDE],90 µM,–,–
CC(=O)OC(CCOP(N)(=O)N(CCCl)CCCl)OC(C)=O.O=S(=O)(O)CCS (configuration not stated),0.9 µM,–,–
O=P1(N(CCCl)CCCl)NC(OO)CCO1.O=S(=O)(O)CCS (configuration not stated),90 µM,–,–
O=P1(N(CCCl)CCCl)NCCCO1 (configuration not stated) [CYCLOPHOSPHAMIDE ANHYDROUS],> 300 µM,–,–
C=CC=O [ACROLEIN],48 µM,–,–
CC(=O)OC(CCOP(N)(=O)N(CCCl)CCCl)OC(C)=O (configuration not stated),0.9 µM,38 h,36 s
CCNP(=O)(OCCC(OC(C)=O)OC(C)=O)N(CCCl)CCCl (configuration not stated),29 µM,40 h,42 s
